Source: PMC4893934 (European journal of medicinal chemistry, 2016)
“And” between values parts separate entries of the source, which are not always exact repeats. Equal values may be shown once.

Experiments:
[1] = test system: mutant IDH1 activity (2-HG production) in IDH1-R132H-mutated astrocytoma cell line; type: cell-based; details: 50 µM, 8 h post-incubation, IDH1-mutated astrocytoma cells
Method in brief: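 Isogenic anaplastic astrocytoma lines (WHO grade III-derived subclone with native IDH1-R132H; WT-IDH1 control) were seeded in duplicate at 30,000/well. At confluency, medium was replaced with test compound at 50 µM final (from 20 mM DMSO stock), n=2/experiment, under standard culture conditions. Supernatant was sampled at 4 and 8 h and stored at -80°C. D-2-HG was measured by LC-MS/MS. Controls were vehicle-treated mutant and WT cells.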

IDH1-R132H = IDH1-R132H (Homo sapiens, UniProt O75874, R132H); assay: Mutant IDH1 inhibition assay with purified enzyme; type: biochemical; details: for IC50: IC50 against the mutant IDH1, purified IDH1-R132H enzyme; for inhibition at 392 µM: read-out: maximal enzyme inhibition (inhibitory efficiency), purified IDH1-R132H enzyme, tested range 0.19 – 392 µM
mutant IDH1-R132H enzyme = details: read-out: IC50 against the mutant IDH1-R132H enzyme; cited from earlier work
[2] = test system: IDH1-R132H mutant and WT-IDH1 astrocytoma cell lines; assay: Cell uptake studies of labeled inhibitors; type: cell-based; details: for cell uptake, % of the added activity: mutant IDH1 cell line
Method in brief: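 IDH1-R132H and isogenic WT-IDH1 astrocytoma cells were plated about 24 h ahead at 20,000–30,000/well, then PBS-washed. Cells were incubated with radioiodinated test compound (~3.7 kBq/well) in culture medium at 37°C, 5% CO2, for 0.25–4 h. Co-incubation used unlabeled analog (0–100 µM) for 3 h, or 0.1%/1% versus 10% FBS. After ice-cold PBS washes and 5 min RT lysis, lysate, supernatant and washes were gamma-counted. Uptake is % incubation dose/well.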

[3] = Tissue distribution studies; type: in vivo, BALB/C mice; details: for Biodistribution, Bladder / Biodistribution, Blood / Biodistribution, Bone / Biodistribution, Brain / Biodistribution, Heart / Biodistribution, Intestines / Biodistribution, Kidneys / Biodistribution, Liver / Biodistribution, Lungs / Biodistribution, Muscle / Biodistribution, Skin / Biodistribution, Spleen / Biodistribution, Stomach / Biodistribution, Thyroid: mean ± SD, n=5
[4] = 5 min after i.v. injection, listed as 125I-labeled 1

Sequence of IDH1-R132H (O75874 whole entry R132H): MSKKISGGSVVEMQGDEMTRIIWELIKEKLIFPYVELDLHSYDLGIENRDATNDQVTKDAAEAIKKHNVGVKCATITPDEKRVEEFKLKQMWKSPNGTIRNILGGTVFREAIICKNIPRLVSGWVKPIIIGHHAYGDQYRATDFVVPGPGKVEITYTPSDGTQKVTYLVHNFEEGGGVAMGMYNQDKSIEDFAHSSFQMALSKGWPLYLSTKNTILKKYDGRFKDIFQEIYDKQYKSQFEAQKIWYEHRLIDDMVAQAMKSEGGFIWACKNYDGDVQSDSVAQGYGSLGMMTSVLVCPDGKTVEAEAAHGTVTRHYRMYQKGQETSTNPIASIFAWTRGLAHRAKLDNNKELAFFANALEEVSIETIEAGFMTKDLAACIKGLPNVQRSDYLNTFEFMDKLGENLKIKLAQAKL

With `CCCCc1ccc(NS(=O)(=O)c2ccc(C)c(C(=O)N3CCN(c4ccccc4I)CC3)c2)cc1` [Compound 1, N-(4-Butylphenyl)-3-(4-(2-iodophenyl)piperazine-1-carbonyl)-4-methylbenzenesulfonamide] the “decrease of 2-HG concentration in mutant IDH1 cell supernatants” value [1] was 43%, the IC50 (IDH1-R132H; 0.19 – 392 µM) was 1.7 µM and ~2 µM and the inhibition at 392 µM (IDH1-R132H) was ~100%.
For `CCCCc1ccc(NS(=O)(=O)c2ccc(C)c(C(=O)N3CCN(c4ccc(I)cc4)CC3)c2)cc1` [Compound 2, N-(4-Butylphenyl)-3-(4-(4-iodophenyl)piperazine-1-carbonyl)-4-methylbenzenesulfonamide], the “activity against mutant IDH1 (in words)” value (IDH1-R132H; purified IDH1-R132H enzyme, 0.19 – 392 µM) was “did not show any significant activity”.
With `CCCCc1ccc(NS(=O)(=O)c2ccc(C)c(C(=O)N3CCN(c4ccccc4OCCF)CC3)c2)cc1` [Compound 4, N-(4-Butylphenyl)-3-(4-(2-(2-fluoroethoxy)phenyl)piperazine-1-carbonyl)-4-methylbenzenesulfonamide] the “decrease of 2-HG concentration in mutant IDH1 cell supernatants” value [1] was 50%, the IC50 (IDH1-R132H; 0.19 – 392 µM) was 2.3 µM and ~2 µM and the inhibition at 392 µM (IDH1-R132H) was ~100%.
In the case of `CCCCc1ccc(NS(=O)(=O)c2ccc(C)c(C(=O)N3CCN(c4ccc(OCCF)cc4)CC3)c2)cc1` [Compound 5, N-(4-Butylphenyl)-3-(4-(4-(2-fluoroethoxy)phenyl)piperazine-1-carbonyl)-4-methylbenzenesulfonamide], the IC50 (IDH1-R132H; 0.19 – 392 µM) is reported as 1.2 µM, the “maximal enzyme inhibition (inhibitory efficiency)” value (IDH1-R132H; purified IDH1-R132H enzyme, tested range 0.19 – 392 µM, 392 µM) is reported as 26.4% and the inhibition at 392 µM (IDH1-R132H) is reported as ~30%.
For `COc1ccccc1N1CCN(C(=O)c2cc(S(=O)(=O)Nc3ccc(CCCF)cc3)ccc2C)CC1` [Compound 6, N-(4-(3-Fluoropropyl)phenyl)-3-(4-(2-methoxyphenyl)piperazine-1-carbonyl)-4-methylbenzenesulfonamide], the IC50 (IDH1-R132H; 0.19 – 392 µM) was 2.7 µM and the inhibition at 392 µM (IDH1-R132H) was 99%.
In the case of `COc1ccccc1N1CCN(C(=O)c2cc(S(=O)(=O)Nc3ccc(CCCCF)cc3)ccc2C)CC1` [Compound 7, N-(4-(4-Fluorobutyl)phenyl)-3-(4-(2-methoxyphenyl)piperazine-1-carbonyl)-4-methylbenzenesulfonamide], the IC50 (IDH1-R132H; 0.19 – 392 µM) is reported as 2.4 µM and the inhibition at 392 µM (IDH1-R132H) is reported as 81%.
For `CCCCc1ccc(NS(=O)(=O)c2ccc(C)c(C(=O)N3CCN(c4ccccc4OC)CC3)c2)cc1` [Compound A, N-(4-butylphenyl)-3-(4-(2-methoxyphenyl)piperazine-1-carbonyl)-4-methylbenzenesulfonamide, reference compound], the IC50 (mutant IDH1-R132H enzyme) is listed as < 1 µM, the IC50 (IDH1-R132H; 0.19 – 392 µM) is listed as 2.2 µM and the inhibition at 392 µM (IDH1-R132H) is listed as ~100%.
With `CCCCc1ccc(NS(=O)(=O)c2ccc(C)c(C(=O)N3CCN(c4ccccc4[125I])CC3)c2)cc1` [[^125I]1, N-(4-Butylphenyl)-3-(4-(2-[^125I]iodophenyl)piperazine-1-carbonyl)-4-methylbenzenesulfonamide] the “average uptake ratio mutant-IDH1 / WT-IDH1 cell lines” value ([2]; 2 h incubation) was 1.66, the “maximal increase in uptake versus no-carrier-added tracer” value ([2]; co-incubation with 10 µM unlabeled 1, 3 h) was 53 fold and the “cell uptake, % of the added activity” value ([2]; 15 min incubation) was “about 0.5%”. For the same molecule, the “cell uptake, % of the added activity” value ([2]; 3 h incubation) was 0.80 ± 0.04%, the “uptake in the brain” value ([3]; 1 – 4 h after injection) was ≤ 0.07 %ID/g and the “Biodistribution, Bladder” value ([3]; 5 min after i.v. injection) was 0.03 ± 0.01 %ID. For the same molecule, the “Biodistribution, Blood” value ([3]; 5 min after i.v. injection) was “about 12 %ID”, the “Biodistribution, Bone” value ([3]; 5 min after i.v. injection) was 3.92 ± 1.45 %ID and the “Biodistribution, Brain” value ([3]; 5 min after i.v. injection) was 0.15 ± 0.05 %ID. For the same molecule, the “Biodistribution, Heart” value ([3]; 5 min after i.v. injection) was 1.11 ± 0.39 %ID, the “Biodistribution, Intestines” value ([3]; 5 min after i.v. injection) was 6.37 ± 5.80 %ID and the “Biodistribution, Kidneys” value ([3]; 5 min after i.v. injection) was 3.50 ± 1.08 %ID. The “Biodistribution, Liver” value ([3]; 5 min after i.v. injection) was “About 30 %ID”, the “Biodistribution, Lungs” value ([3]; 5 min after i.v. injection) was 1.69 ± 0.83 %ID and the “Biodistribution, Muscle” value ([3]; 5 min after i.v. injection) was 13.79 ± 4.85 %ID. For the same molecule, the “Biodistribution, Skin” value ([3]; 5 min after i.v. injection) was 3.31 ± 0.74 %ID, the “Biodistribution, Spleen” value ([3]; 5 min after i.v. injection) was 0.36 ± 0.12 %ID and the “Biodistribution, Stomach” value ([3]; 5 min after i.v. injection) was 0.40 ± 0.12 %ID. For the same molecule, the “Biodistribution, Thyroid” value ([3]; 5 min after i.v. injection) was 0.32 ± 0.18 %ID, the “Biodistribution, Blood” value [3, 4] was 11.83 ± 1.99 %ID and the “Biodistribution, Liver” value [3, 4] was 29.43 ± 5.60 %ID. The “activity concentration in the thyroid gland” value ([3]; 5 min after injection) was 1.69 ± 0.93 %ID/g, the “uptake in the brain” value ([3]; 5 min after injection) was 0.39 ± 0.13 %ID and the “Biodistribution, Bladder” value ([3]; 1 h after i.v. injection) was 0.01 ± 0.01 %ID. For the same molecule, the “Biodistribution, Blood” value ([3]; 1 h after i.v. injection) was 0.71 ± 0.27 %ID, the “Biodistribution, Bone” value ([3]; 1 h after i.v. injection) was 1.21 ± 0.14 %ID and the “Biodistribution, Brain” value ([3]; 1 h after i.v. injection) was 0.03 ± 0.01 %ID. For the same molecule, the “Biodistribution, Heart” value ([3]; 1 h after i.v. injection) was 0.12 ± 0.02 %ID, the “Biodistribution, Intestines” value ([3]; 1 h after i.v. injection) was 38.13 ± 1.49 %ID and the “Biodistribution, Kidneys” value ([3]; 1 h after i.v. injection) was 0.88 ± 0.14 %ID. The “Biodistribution, Liver” value ([3]; 1 h after i.v. injection) was 13.30 ± 0.69 %ID, the “Biodistribution, Lungs” value ([3]; 1 h after i.v. injection) was 0.17 ± 0.02 %ID and the “Biodistribution, Muscle” value ([3]; 1 h after i.v. injection) was 8.21 ± 0.77 %ID. For the same molecule, the “Biodistribution, Skin” value ([3]; 1 h after i.v. injection) was 2.90 ± 1.07 %ID, the “Biodistribution, Spleen” value ([3]; 1 h after i.v. injection) was 0.05 ± 0.01 %ID and the “Biodistribution, Stomach” value ([3]; 1 h after i.v. injection) was 0.65 ± 0.18 %ID. The “Biodistribution, Thyroid” value ([3]; 1 h after i.v. injection) was 0.04 ± 0.03 %ID, the “maximum excreted into the urine” value ([3]; 1 h after injection) was 2.84 % ID and the “Biodistribution, Bladder” value ([3]; 2 h after i.v. injection) was 0.02 ± 0.03 %ID. For the same molecule, the “Biodistribution, Blood” value ([3]; 2 h after i.v. injection) was 0.29 ± 0.09 %ID, the “Biodistribution, Bone” value ([3]; 2 h after i.v. injection) was 0.60 ± 0.29 %ID and the “Biodistribution, Brain” value ([3]; 2 h after i.v. injection) was 0.02 ± 0.01 %ID. For the same molecule, the “Biodistribution, Heart” value ([3]; 2 h after i.v. injection) was 0.04 ± 0.01 %ID, the “Biodistribution, Intestines” value ([3]; 2 h after i.v. injection) was 53.24 ± 7.84 %ID and the “Biodistribution, Kidneys” value ([3]; 2 h after i.v. injection) was 0.43 ± 0.15 %ID. For the same molecule, the “Biodistribution, Liver” value ([3]; 2 h after i.v. injection) was 6.57 ± 1.77 %ID, the “Biodistribution, Lungs” value ([3]; 2 h after i.v. injection) was 0.07 ± 0.03 %ID and the “Biodistribution, Muscle” value ([3]; 2 h after i.v. injection) was 3.91 ± 0.87 %ID. The “Biodistribution, Skin” value ([3]; 2 h after i.v. injection) was 1.25 ± 0.53 %ID, the “Biodistribution, Spleen” value ([3]; 2 h after i.v. injection) was 0.03 ± 0.01 %ID and the “Biodistribution, Stomach” value ([3]; 2 h after i.v. injection) was 0.63 ± 0.82 %ID. The “Biodistribution, Thyroid” value ([3]; 2 h after i.v. injection) was 0.05 ± 0.05 %ID, the “activity in the hepatobiliary system” value ([3]; 2 h after injection) was “approximately 60 % ID” and the “Biodistribution, Bladder” value ([3]; 4 h after i.v. injection) was 0.01 ± 0.01 %ID. The “Biodistribution, Blood” value ([3]; 4 h after i.v. injection) was “about 0.13 %ID”, the “Biodistribution, Bone” value ([3]; 4 h after i.v. injection) was 0.22 ± 0.14 %ID and the “Biodistribution, Brain” value ([3]; 4 h after i.v. injection) was 0.01 ± 0.00 %ID. For the same molecule, the “Biodistribution, Heart” value ([3]; 4 h after i.v. injection) was 0.01 ± 0.00 %ID, the “Biodistribution, Intestines” value ([3]; 4 h after i.v. injection) was 41.40 ± 6.02 %ID and the “Biodistribution, Kidneys” value ([3]; 4 h after i.v. injection) was 0.16 ± 0.03 %ID. The “Biodistribution, Liver” value ([3]; 4 h after i.v. injection) was 3.41 ± 0.62 %ID, the “Biodistribution, Lungs” value ([3]; 4 h after i.v. injection) was 0.03 ± 0.01 %ID and the “Biodistribution, Muscle” value ([3]; 4 h after i.v. injection) was 1.57 ± 0.34 %ID. The “Biodistribution, Skin” value ([3]; 4 h after i.v. injection) was 0.56 ± 0.09 %ID, the “Biodistribution, Spleen” value ([3]; 4 h after i.v. injection) was 0.01 ± 0.01 %ID and the “Biodistribution, Stomach” value ([3]; 4 h after i.v. injection) was 1.22 ± 2.12 %ID. For the same molecule, the “Biodistribution, Thyroid” value ([3]; 4 h after i.v. injection) was 0.06 ± 0.03 %ID, the “Biodistribution, Blood” value ([3]; 4 h after i.v. injection, listed as 125I-labeled 1) was 0.13 ± 0.01 %ID and the “activity concentration in the thyroid gland” value ([3]; 4 h after injection) was 0.42 ± 0.16 %ID/g. For the same molecule, the “activity concentration in the vital organs except liver” value ([3]; 4 h after injection) was < 0.2 % ID/g.
